The nature of experiment [1]: reducers of endogenous Her2 protein level, primary screen, SKBR3 breast tumor cells, AlphaScreen, ATP viability (AID 461;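 active = Her2 level under about 52% in both replicate screens, with viability over 70% of control, limit read from the data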;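 for Her2 level: lower value means less Her2 protein in the cells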;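 for viability: percent of carrier control wells set as 100% viability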). Conditions: 18-24 h, measured here: SKBR3 viability, ATP luminescence, at 10 µM. In general terms: In Alpha technology, singlet oxygen from a donor bead excites a nearby acceptor bead.
The target of experiment [2] is Receptor tyrosine-protein kinase erbB-2 (Homo sapiens) (UniProt P04626). Described as above. Particulars: 18-24 h, at 10 µM, stronger effect = lower value.
Experiment [3] in a line: SK-BR-3 cell growth inhibitors, pilot screen, 24 h, human (AID 572).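 Note: compound exposure lasted between 18 and 24 h rather than exactly 24 h; 100% = carrier-treated control wells.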 Particulars: SK-BR-3 viability, CellTiter-Glo luminescence, at 10 µM, stronger effect = lower value.
Experiment [4] in a line: HUVEC growth inhibition – cell-based, human, primary screen (AID 575;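 active = viability at or below 30% in both replicate assays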;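 note: 100% = median of untreated cell wells with 0.1% DMSO on each plate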). Conditions: HUVEC proliferation, CellTiter-Glo luminescence, 72 h; at 10 µM; stronger effect = lower value. The method in brief: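 Timing: 72 h treatment at 37 °C; material: HUVEC primary cells; technique: CellTiter-Glo luminescence measuring cellular ATP; controls: vehicle and MePR control wells; measure: percent of median DMSO-control luminescence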
In general terms: In ATP-based viability assays light output follows the ATP content of the culture.

Experiment [5] in a line: growth inhibitors of H69AR lung tumor, primary screen, human, duplicate replicates (AID 580;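 active = viability at or under a set limit in both replicates, limit being median viability minus 3 SD, cut at about 48% in these data, passing the limit was not always enough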;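 note: 100% = mean luminescence of untreated wells and 0% = no signal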). Particulars: H69AR lung tumor cells viability, ATP luminescence, 72 h; at 10 µM; stronger effect = lower value.
Experiment [6] in a line: reversal of MRP1-mediated doxorubicin resistance, pilot screen, H69AR cells, doxorubicin co-treatment (AID 601;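 active = viability loss from added drug above about 55%, and viability with drug at most 40%, in both replicates, limit read from the data, passing the limit was not always enough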). Conditions: CellTiter-Glo, 72 h, at 10 µM; for differential viability (reversal): stronger effect = higher value.
Experiment [7] can be described thus: 384-well plate pilot, post-Golgi transport modulator project, inhibition of yeast transport mutant growth (AID 636; in the data active = inhibition above about 31%). Particulars: absorbance 615 nm, about 18 h, stronger effect = higher value.
Experiment [8] is described as follows: growth suppression of yeast trafficking mutant, preliminary HTS, modulators of trafficking downstream of Golgi apparatus project, 1536-format plate, OD 615 nm (AID 637; in the data active = inhibition above about 30%). Particulars: yeast transport mutant growth, absorbance 615 nm, 18 h; stronger effect = higher value.
Where [9] appears, read: H69AR cells + 2 uM doxorubicin, measured here: viability with 2 uM doxorubicin, stronger effect = lower value.
Where [10] appears, read: H69AR cells, compound alone cytotoxicity.

Activity calls are given as the source filed them.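 Rule for the calls, unless noted: active = viability at or below 10% of carrier control in both of two separate runs; inconclusive = viability at or below 10% in only one of the two runs; inactive = the rest.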

Sequence of Receptor tyrosine-protein kinase erbB-2 (Homo sapiens) (P04626 whole entry, looked up): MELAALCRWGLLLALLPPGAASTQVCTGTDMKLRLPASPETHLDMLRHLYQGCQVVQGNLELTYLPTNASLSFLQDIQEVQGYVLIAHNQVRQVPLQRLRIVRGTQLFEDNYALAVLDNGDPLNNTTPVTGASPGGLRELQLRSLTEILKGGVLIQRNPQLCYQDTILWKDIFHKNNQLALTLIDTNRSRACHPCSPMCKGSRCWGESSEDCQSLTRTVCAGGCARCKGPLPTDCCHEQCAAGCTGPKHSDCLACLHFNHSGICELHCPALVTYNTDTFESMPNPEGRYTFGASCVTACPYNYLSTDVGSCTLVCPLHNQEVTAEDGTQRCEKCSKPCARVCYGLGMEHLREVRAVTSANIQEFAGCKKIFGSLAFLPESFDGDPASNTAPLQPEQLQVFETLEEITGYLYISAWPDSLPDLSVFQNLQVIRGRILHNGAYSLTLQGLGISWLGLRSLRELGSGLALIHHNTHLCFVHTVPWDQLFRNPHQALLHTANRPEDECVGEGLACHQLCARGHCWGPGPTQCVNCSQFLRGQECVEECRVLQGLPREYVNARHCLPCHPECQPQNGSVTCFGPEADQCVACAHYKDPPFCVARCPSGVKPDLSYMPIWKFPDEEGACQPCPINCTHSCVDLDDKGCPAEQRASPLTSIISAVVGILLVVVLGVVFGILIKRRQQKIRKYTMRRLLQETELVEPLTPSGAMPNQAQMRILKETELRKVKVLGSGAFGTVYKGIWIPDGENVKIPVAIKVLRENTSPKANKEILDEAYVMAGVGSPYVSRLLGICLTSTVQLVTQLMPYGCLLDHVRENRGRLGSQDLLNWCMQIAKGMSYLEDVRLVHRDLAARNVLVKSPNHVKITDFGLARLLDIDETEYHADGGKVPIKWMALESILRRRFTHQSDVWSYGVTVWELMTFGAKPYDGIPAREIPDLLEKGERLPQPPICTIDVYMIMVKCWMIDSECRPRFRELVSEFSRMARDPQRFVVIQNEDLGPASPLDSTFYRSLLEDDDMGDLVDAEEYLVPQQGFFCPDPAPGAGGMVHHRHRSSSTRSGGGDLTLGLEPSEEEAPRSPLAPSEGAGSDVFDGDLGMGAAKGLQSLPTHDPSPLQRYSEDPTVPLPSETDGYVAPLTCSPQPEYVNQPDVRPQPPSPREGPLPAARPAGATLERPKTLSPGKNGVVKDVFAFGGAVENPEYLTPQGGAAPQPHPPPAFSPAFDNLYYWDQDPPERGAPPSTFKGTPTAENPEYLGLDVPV

As to `Cc1ccc(C(=O)Nc2ccc3c(c2)OCO3)cc1S(=O)(=O)N1CCCC1`, the viability is 102% in experiment [1]; 102% (inactive) in experiment [3]; 67.3% (inactive) in experiment [4]; 82.6% (inactive) in experiment [5]; 83.3% in experiment [6] (setting [9]); 82.6% in experiment [6] (setting [10]). Also, the Her2 level in experiment [2] was 89% (inactive). In addition, the differential viability (reversal) in experiment [6] (H69AR cells + 2 uM doxorubicin) is -0.715% (inactive). Also, the values for the inhibition in experiment [7] and in experiment [8] were -4% (inactive) and 2.54% (inactive), respectively.
Regarding `O=c1c(CN2CCN(Cc3ccccc3)CC2)coc2ccc(Cl)cc12`, the viability in experiment [1] is 90%; in experiment [3], 90% (inactive); in experiment [4] it was 100% (inactive); in experiment [5], 95.7% (inactive); in experiment [6] (setting [9]), 83.3%; in experiment [6] (setting [10]), 95.7%. Further, in experiment [2], the Her2 level is 85.5% (inactive). The differential viability (reversal) in experiment [6] (H69AR cells + 2 uM doxorubicin) is 12.5% (inactive). Also, the inhibition was -4.81% (inactive) in experiment [7] and -6.89% (inactive) in experiment [8].
On to `O=C(O)CCc1ccc(-c2cccs2)o1`, for which the viability in experiment [1] was 94%; in experiment [3] it was 94% (inactive); in experiment [4] it was 95.9% (inactive); in experiment [5], 95.9% (inactive); in experiment [6] (setting [9]), 91.6%; in experiment [6] (setting [10]), 95.9%. Also, in experiment [2], the Her2 level was 86% (inactive). The differential viability (reversal) in experiment [6] (H69AR cells + 2 uM doxorubicin) was 4.25% (inactive). Further, the inhibition in experiment [7] is -0.26% (inactive); in experiment [8] it was -5.67% (inactive).
Turning to `O=C(CN1C(=O)C2C3C=CC(C3)C2C1=O)NCc1ccc2c(c1)OCO2` (stereo not given), the viability in experiment [1] was 102%; in experiment [3], 102% (inactive); in experiment [4], 97.9% (inactive); in experiment [5] it was 98.2% (inactive); in experiment [6] (setting [9]), 90.1%; in experiment [6] (setting [10]), 98.2%. Further, the Her2 level in experiment [2] was 109% (inactive). Besides, the differential viability (reversal) in experiment [6] (H69AR cells + 2 uM doxorubicin) was 8.13% (inactive). In addition, the inhibition in experiment [7] was -1.43% (inactive); in experiment [8], -7.78% (inactive).
On to `COc1cc(OC)c(OC)cc1CN(C)CCc1ccccn1`, for which the viability in experiment [1] was 104%; in experiment [3], 104% (inactive); in experiment [4] it was 96.7% (inactive); in experiment [5], 86.9% (inactive); in experiment [6] (setting [9]), 91.8%; in experiment [6] (setting [10]) it was 86.9%. Moreover, in experiment [2], the Her2 level is 107% (inactive). Moreover, the differential viability (reversal) in experiment [6] (H69AR cells + 2 uM doxorubicin) is -4.87% (inactive). Moreover, the inhibition was -1.79% (inactive) in experiment [7] and 7% (inactive) in experiment [8].
In the case of `COc1ccccc1OCc1ccc(C(=O)NC(C)(C)C)o1`, the viability was 83% in experiment [1]; 83% (inactive) in experiment [3]; 94.2% (inactive) in experiment [4]; 95.4% (inactive) in experiment [5]; 80.9% in experiment [6] (setting [9]); 95.4% in experiment [6] (setting [10]). Besides, the Her2 level in experiment [2] is 102% (inactive). The differential viability (reversal) in experiment [6] (H69AR cells + 2 uM doxorubicin) was 14.6% (inactive). In addition, the inhibition in experiment [7] is 1.71% (inactive); in experiment [8], -5.82% (inactive).
On to `Cc1cc(O)c(C2(C(F)(F)F)NCCNC2=O)cc1C` (stereo not given), for which the viability in experiment [1] was 100%; in experiment [3], 100% (inactive); in experiment [4] it was 99.5% (inactive); in experiment [5], 98.8% (inactive); in experiment [6] (setting [9]), 91.7%; in experiment [6] (setting [10]) it was 98.8%. Also, the Her2 level in experiment [2] is 96% (inactive). Besides, the differential viability (reversal) in experiment [6] (H69AR cells + 2 uM doxorubicin) was 7.08% (inactive). The inhibition is -4.61% (inactive) in experiment [7] and -0.32% (inactive) in experiment [8].
On to `COc1ccc(-c2noc(COc3ccc4ccccc4c3Br)n2)cc1OC`, for which the viability in experiment [1] is 129%; in experiment [3] it was 129% (inactive); in experiment [4], 112% (inactive); in experiment [5] it was 80.8% (inactive); in experiment [6] (setting [9]) it was 75.5%; in experiment [6] (setting [10]), 80.8%. In addition, the Her2 level in experiment [2] is 104% (inactive). The differential viability (reversal) in experiment [6] (H69AR cells + 2 uM doxorubicin) was 5.36% (inactive). Moreover, the figures for the inhibition in experiment [7] and in experiment [8] were -4.21% (inactive) and -3.23% (inactive), respectively.
Regarding `CC1CCCCC1NC(=O)c1ccc(N2CCCC2=O)cc1` (stereo not given), the viability in experiment [1] is 112%; in experiment [3] it was 112% (inactive); in experiment [4] it was 111% (inactive); in experiment [5], 90.3% (inactive); in experiment [6] (setting [9]), 83.2%; in experiment [6] (setting [10]) it was 90.3%. Moreover, the Her2 level in experiment [2] was 106% (inactive). Besides, the differential viability (reversal) in experiment [6] (H69AR cells + 2 uM doxorubicin) was 7.01% (inactive). The inhibition in experiment [7] is -2.21% (inactive); in experiment [8], 2.79% (inactive).
Consider `Cc1ccc(-c2csc3nnc(SCC(=O)NCc4ccco4)n23)cc1`, for which the viability in experiment [1] is 88.5%; in experiment [3], 88.5% (inactive); in experiment [4] it was 85.6% (inactive); in experiment [5], 84.2% (inactive); in experiment [6] (setting [9]) it was 83.6%; in experiment [6] (setting [10]) it was 84.2%. The Her2 level in experiment [2] is 84.5% (inactive). Besides, the differential viability (reversal) in experiment [6] (H69AR cells + 2 uM doxorubicin) was 0.64% (inactive). Besides, the inhibition was -6.27% (inactive) in experiment [7] and -4.19% (inactive) in experiment [8].
In the case of `O=C(Cn1cccc1)N1CCN(C(c2ccccc2)c2ccccc2)CC1`, the viability was 102% in experiment [1]; 102% (inactive) in experiment [3]; 108% (inactive) in experiment [4]; 91.4% (inactive) in experiment [5]; 95.9% in experiment [6] (setting [9]); 91.4% in experiment [6] (setting [10]). Also, the Her2 level in experiment [2] is 87% (inactive). Further, the differential viability (reversal) in experiment [6] (H69AR cells + 2 uM doxorubicin) was -4.55% (inactive). The inhibition in experiment [7] is -6.76% (inactive); in experiment [8], 4.33% (inactive).
As to `O=C(COC(=O)CCc1c[nH]c2ccccc12)NC1CCS(=O)(=O)C1` (stereo not given), the viability was 87.5% in experiment [1]; 87.5% (inactive) in experiment [3]; 90.8% (inactive) in experiment [4]; 90.1% (inactive) in experiment [5]; 89.1% in experiment [6] (setting [9]); 90.1% in experiment [6] (setting [10]). For the same compound, the Her2 level in experiment [2] is 96% (inactive). Further, in experiment [6] (H69AR cells + 2 uM doxorubicin), the differential viability (reversal) was 1.06% (inactive). Also, the inhibition is 1.04% (inactive) in experiment [7] and -4.76% (inactive) in experiment [8].
As to `Cc1ccc(CNC(=O)COC(=O)c2c(C)noc2C)cc1`, the viability in experiment [1] is 99%; in experiment [3], 99% (inactive); in experiment [4], 97.4% (inactive); in experiment [5], 92.8% (inactive); in experiment [6] (setting [9]), 85.6%; in experiment [6] (setting [10]), 92.8%. The Her2 level in experiment [2] is 121% (inactive). Further, the differential viability (reversal) in experiment [6] (H69AR cells + 2 uM doxorubicin) was 7.25% (inactive). In addition, the inhibition in experiment [7] was -4.03% (inactive); in experiment [8], -14.2% (inactive).
As for `Cc1ccc(-c2cn3nc(C)c(C)nc3n2)cc1`, the viability in experiment [1] was 106%; in experiment [3], 106% (inactive); in experiment [4] it was 75.4% (inactive); in experiment [5], 85.5% (inactive); in experiment [6] (setting [9]), 81.5%; in experiment [6] (setting [10]), 85.5%. Also, in experiment [2], the Her2 level was 94% (inactive). Besides, the differential viability (reversal) in experiment [6] (H69AR cells + 2 uM doxorubicin) was 4% (inactive). Besides, the inhibition in experiment [7] is -4.93% (inactive); in experiment [8], 0% (inactive).

The viability is a read-out of living cells in per cent, often relative to untreated cells. Broadly, the inhibition is the change of the read-out against control, counted positive when it falls.

These data come from PubChem BioAssay.
